RanGTP-Impb inh – inhibitors of RanGTP-importin-beta interaction, primary screen, biochemical, FRET, CFP-Ran, YFP-importin-beta, homogeneous | cell-free CFP-Ran/YFP-importin-beta FRET ratio | inhibition, % (concentration not given with the values) | 300,000 tested, 1.1% active;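 active = more than half of the replicate wells show a fall in the fluorescence ratio signal beyond about 16%, limit read from the data, passing the limit was not always enough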
CaV13 FRET inh – Primary screen for inhibitors of IQ motif and Ca2+-dependent inactivation inhibitor domain binding in CACNA1D, Förster resonance energy transfer in living cells, …; 340,000 tested, 0.098% active; HEK cells, CFP/YFP FRET ICDI-IQ, plate reader, 10 min; percent FRET-ratio fall versus neutral wells; inhibition, % at 12.3 µM;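 active = mean replicate inhibition of at least 30% and at least 1% of replicates passing that level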
Runt-CBFb FRET – inhibitors of human RUNX1 Runt domain binding to CBFb; Q01196+Q13951; Cerulean-Runt/Venus-CBFb FRET ratio 530/480, 1 h; inhibition, % at 20 µM; 220,000 tested, 0.46% active; AID 1496;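 active = inhibition over about 50% at 20 µM in the single-dose screen, limit read from the data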
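test system = Cerulean-Runt domain fusion protein, energy donor | probe or stimulus = Venus-CBFb binding partner, 100 nM | incubation = two 1 h room-temperature incubations shielded from light | detection = fluorescence energy transfer, 422 nm excitation, 530/480 nm emission | measure = loss of energy transfer signal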
Hck-Nef inh – human Hck-Nef kinase inhibition | Recombinant Hck-YEEI plus Nef, Z-Lyte FRET kinase assay | inhibition, % at 20 µM | 220,000 tested, 0.68% active | AID 463187;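 active = Hck-Nef kinase inhibition above about 50%, limit read from the data; inactive = inhibition below that limit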
Target sequence (P08631 whole entry, looked up): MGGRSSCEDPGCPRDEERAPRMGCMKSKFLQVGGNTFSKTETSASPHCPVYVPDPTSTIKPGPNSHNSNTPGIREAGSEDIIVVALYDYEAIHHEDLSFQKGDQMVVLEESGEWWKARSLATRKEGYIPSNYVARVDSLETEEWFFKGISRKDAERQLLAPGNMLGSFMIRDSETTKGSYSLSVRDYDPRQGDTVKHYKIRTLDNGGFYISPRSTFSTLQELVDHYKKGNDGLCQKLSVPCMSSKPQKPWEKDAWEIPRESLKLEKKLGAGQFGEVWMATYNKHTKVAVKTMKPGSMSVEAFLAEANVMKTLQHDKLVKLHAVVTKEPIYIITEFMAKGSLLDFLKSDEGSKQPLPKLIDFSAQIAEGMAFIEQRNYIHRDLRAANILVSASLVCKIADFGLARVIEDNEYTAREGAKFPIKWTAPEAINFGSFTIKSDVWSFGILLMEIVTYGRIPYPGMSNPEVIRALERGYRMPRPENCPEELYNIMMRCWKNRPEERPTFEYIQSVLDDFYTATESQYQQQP
Runt-SMMHC FRET – Runt domain-CBFb-SMMHC interaction inhibition. Q01196+Q13951. Cerulean-Runt/Venus-CBFb-SMMHC FRET ratio 530/480, 1 h. inhibition, % at 20 µM. 220,000 tested, 0.74% active. AID 1434;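 active = mean inhibition across duplicate retests at 20 µM reaching about 50%, limit read from the data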;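 note: inhibitors lower the FRET ratio by blocking Runt binding to CBFb-SMMHC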
Numbers stand for hits; - = inactive; ? = inconclusive; . = no result shown. This is a sample that favours compounds with a hit; in the whole collection about 1.5% have one here.

SMILES	RanGTP-Impb inh	CaV13 FRET inh	Runt-CBFb FRET	Hck-Nef inh	Runt-SMMHC FRET
COc1ccc(-c2csc(Nc3ncccc3C)n2)cc1OC	-	.	-	-	-
CCOC(=O)c1ccc(NC(=O)N2CCN(c3ccccc3OC)CC2)cc1	27.2	-	-	-	-
COCCN1C2=C(C(=O)CC(C)(C)C2)C(c2ccc(O)c(OC)c2)C2=C1CC(C)(C)CC2=O	-	-	.	.	.
O=C(CN1C(=O)S/C(=C\c2ccc(F)cc2)C1=O)NC1C=CS(=O)(=O)C1 (centres undefined)	15.5	-	.	.	.
O=c1oc2ccc(NS(=O)(=O)c3cccc4cccnc34)cc2s1	-	-	.	.	.
CN(C)C(=O)N1CCC(C(=O)N2CCCC(C(=O)c3cccc4ccccc34)C2)CC1 (centres undefined)	-	-	-	-	-
O=C(NCCCN1CCCC1)Nc1ccccc1[N+](=O)[O-]	-	-	.	.	.
COc1ccc2c(c1OC)C(=O)N1C2SC(C)(C)[C@H]1C(=O)NC(C)C (some centres undefined)	-	-	.	.	.
CC(=O)Nc1ccc(S(=O)(=O)Nc2nc3ccccc3nc2Sc2nncn2C)cc1	36	-	-	-	72
CCOC(=O)c1sc2c(c1C)c(=O)n(Cc1ccccc1)c(=O)n2CCN(C)C	-	-	.	.	.
COc1cc(C2C3=C(CC(C)(C)CC3=O)N(C)C3=C2C(=O)CC(C)(C)C3)ccc1O	-	-	.	.	.
C[C@H]1CN([C@@H](C)CO)C(=O)Cc2cc(NS(=O)(=O)c3cccs3)ccc2O[C@H]1CN(C)S(=O)(=O)c1cn(C)cn1	.	-	.	.	.
N#Cc1cc2c(=O)n3ccccc3nc2n(Cc2cccnc2)c1=N	.	.	.	-	.
Cc1ccc2c(cnn2C(=O)CCCC(=O)NCc2ccc(Cl)cc2)c1	26.1	-	.	.	.
CSc1nc(=S)c2[nH]c(=S)[nH]c2[nH]1	-	-	-	-	51
N#Cc1cnn2c3c(cnc12)C(=O)N1CCc2ccccc2C1C3 (centres undefined)	?	-	92	-	86
Cc1ccc2nc3c(cc(C(=O)NCC4CCCO4)n3C)c(=O)n2c1 (centres undefined)	.	.	-	-	88.6
Cc1c(C#N)c(NC(=O)CCl)n(Cc2ccc(F)cc2)c1C	-	-	-	-	-
COc1cc(OC)cc(C(=O)c2c(C)c(C#N)c3ccccn23)c1	-	-	.	.	.
N#Cc1c2ccc(OCC(N)=O)cc2n2ccccc12	55.0	77.2	-	-	86.0
COCCCNC(=O)C(C#N)c1nc2ccccc2nc1N1CCCC1 (centres undefined)	54.3	-	.	-	.
COc1ccc(N=Cc2sc(O)c3ccccc23)cc1	-	-	-	-	-
CCOc1ccc(N2C(=O)C(=O)/C(=C(/O)c3ccccc3)C2c2ccccc2[N+](=O)[O-])cc1 (centres undefined)	-	-	-	-	-
O=C(c1ccco1)[C@@H]1[C@@H]2C(=O)N(c3ccc(F)cc3)C(=O)[C@@H]2C2c3ccccc3C=CN21 (some centres undefined)	45.3	-	-	-	-
C=CCNC(=O)COC(=O)c1c2c(nc3ccccc13)CCC2	-	-	.	.	.
SMILES	RanGTP-Impb inh	CaV13 FRET inh	Runt-CBFb FRET	Hck-Nef inh	Runt-SMMHC FRET
Cc1nc(Nc2ccc(O)cc2)c2c3c(sc2n1)CCCC3	-	-	-	-	-
Cc1ccc2cc3c(NC(=O)c4ccco4)nn(C)c3nc2c1	23.2	-	-	-	-
O=C(NC1CCN(C(=O)Nc2cccc(Cl)c2)CC1)c1ccco1	-	-	.	.	.
COCCN(C(=O)COC(=O)C(c1ccccc1)c1ccccc1)c1c(N)n(Cc2ccccc2)c(=O)[nH]c1=O	-	-	.	.	.
C/C=N\NC(=O)CNC(=O)CNC(=O)c1ccccc1	-	-	-	-	-
Cc1cccc(NC(=O)/C(C#N)=C/c2cn(CC(=O)NCc3ccco3)c3ccccc23)c1C	56.7	-	-	-	-
Cc1ccc(-c2cc(-c3ccccc3)[nH]c(=S)c2C#N)cc1	-	-	-	-	-
CCOC(=O)COc1ccc2c(C#N)c3ccccn3c2c1	-	-	-	-	92.2
N=c1c(C(=O)NCC2CCCO2)cc2c(=O)n3ccccc3nc2n1Cc1ccco1 (centres undefined)	73.2	-	.	.	.
CCn1nc(NC(=O)CC(C)C)c2cc3cccc(C)c3nc21	?	-	.	.	.

Screening data (PubChem)
